For 20 compounds, IC50 and Ratio IC50 results are on record in ChEMBL document CHEMBL1212913, “Quinazolin-4-one derivatives: A novel class of noncompetitive NR2C/D subunit-selective N-methyl-D-aspartate receptor antagonists” (J Med Chem, 2010).

Molecules are shown by their SMILES.

Test [1] concerns the target Glutamate NMDA receptor; Grin1/Grin2a (Rattus norvegicus, UniProt P35439+Q00959). The experiment in a line: Antagonist activity at rat recombinant NR1-NR2A receptor expressed in Xenopus oocytes at holding potential of -40mV by two-electrode voltage-clamp electrophysiology. The format is functional, cell-based, Oocyte. To be noted: read-out: IC50. A digest of the protocol: (§1)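 Oocytes expressing rat NR1-1a with NR2A, NR2B, NR2C or NR2D, clamped at −40 mV in Ba2+/HEPES recording solution pH 7.4, 23°C. Current evoked by 100 μM glutamate plus 30 μM glycine. Final DMSO 0.05-0.5%, 5-7 inhibitor concentrations, ≥4 oocytes each. IC50 from Hill fit of normalized mean composite data. […] Some NR2A oocytes given BAPTA-AM or K-BAPTA.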

Test [2] has as its target Glutamate NMDA receptor; Grin1/Grin2b (Rattus norvegicus, UniProt P35439+Q00960). The experiment in a line: Antagonist activity at rat recombinant NR1-NR2B receptor expressed in Xenopus oocytes at holding potential of -40mV by two-electrode voltage-clamp electrophysiology. The format is functional, cell-based, Oocyte. The conditions noted are these: read-out: IC50. A digest of the protocol:
as §1

The species entered for test [3] is Rattus norvegicus. The experiment in a line: Selectivity ratio of IC50 for rat recombinant NR1-NR2A receptor to IC50 for rat recombinant NR1-NR2D receptor. A digest of the protocol:
(§2)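 Ratio of fitted IC50 values, either NR2A/NR2D or GluR1/NR2D, from two-electrode voltage-clamp Hill fits in oocytes. Where noted, calculated from IC50 values rounded to the nearest μM.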

Test [4] deals with Ionotropic glutamate receptor NMDA 1/2D (Rattus norvegicus, UniProt P35439+Q62645). Nature of the test: Antagonist activity at rat recombinant NR1-NR2D receptor expressed in Xenopus oocytes at holding potential of -40mV by two-electrode voltage-clamp electrophysiology. The format is functional, cell-based, Oocyte. A digest of the protocol:
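Oocytes expressing rat NR1-1a with NR2A, NR2B, NR2C or NR2D, clamped at −40 mV in Ba2+/HEPES recording solution pH 7.4, 23°C. Current evoked by 100 μM glutamate plus 30 μM glycine. Final DMSO 0.05-0.5%, 5-7 inhibitor concentrations, ≥4 oocytes each. IC50 from Hill fit of normalized mean composite data. Some NR2A oocytes given BAPTA-AM or K-BAPTA.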

Test [5] concerns the target Glutamate NMDA receptor; Grin1/Grin2c (Rattus norvegicus, UniProt P35439+Q00961). The experiment in a line: Antagonist activity at rat recombinant NR1-NR2C receptor expressed in Xenopus oocytes at holding potential of -40mV by two-electrode voltage-clamp electrophysiology. The format is functional, cell-based, Oocyte. A digest of the protocol:
as §1

The species entered for test [6] is Rattus norvegicus. Nature of the test: Selectivity ratio of IC50 for rat recombinant GLuR1 to IC50 for rat recombinant NR1-NR2D receptor. Summed up: as §2
Test [7] concerns the target Glutamate receptor 1 (Rattus norvegicus, UniProt P19490). Nature of the test: Antagonist activity at rat recombinant GLuR1 expressed in Xenopus oocytes assessed as inhibition of glutamate-induced current by two-electrode voltage-clamp electrophysiology. The format is functional, cell-based, Oocyte. Summed up:
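Two-electrode voltage clamp at −40 mV on Xenopus oocytes expressing rat GluR1, perfused with 90 NaCl, 1.0 KCl, 0.5 BaCl2, 0.005 EDTA, 10 HEPES (mM), pH 7.4, 23°C; activated by 100 μM glutamate. From 20 mM DMSO stocks, 5-7 concentrations, ≥4 oocytes each. Hill fit to mean composite curves normalized to control, minimum usually fixed at 0. Response >75% at 100 μM reported as >300 μM.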

Glutamate NMDA receptor; Grin1/Grin2a, sequence (Q00959 whole entry, other chains not shown): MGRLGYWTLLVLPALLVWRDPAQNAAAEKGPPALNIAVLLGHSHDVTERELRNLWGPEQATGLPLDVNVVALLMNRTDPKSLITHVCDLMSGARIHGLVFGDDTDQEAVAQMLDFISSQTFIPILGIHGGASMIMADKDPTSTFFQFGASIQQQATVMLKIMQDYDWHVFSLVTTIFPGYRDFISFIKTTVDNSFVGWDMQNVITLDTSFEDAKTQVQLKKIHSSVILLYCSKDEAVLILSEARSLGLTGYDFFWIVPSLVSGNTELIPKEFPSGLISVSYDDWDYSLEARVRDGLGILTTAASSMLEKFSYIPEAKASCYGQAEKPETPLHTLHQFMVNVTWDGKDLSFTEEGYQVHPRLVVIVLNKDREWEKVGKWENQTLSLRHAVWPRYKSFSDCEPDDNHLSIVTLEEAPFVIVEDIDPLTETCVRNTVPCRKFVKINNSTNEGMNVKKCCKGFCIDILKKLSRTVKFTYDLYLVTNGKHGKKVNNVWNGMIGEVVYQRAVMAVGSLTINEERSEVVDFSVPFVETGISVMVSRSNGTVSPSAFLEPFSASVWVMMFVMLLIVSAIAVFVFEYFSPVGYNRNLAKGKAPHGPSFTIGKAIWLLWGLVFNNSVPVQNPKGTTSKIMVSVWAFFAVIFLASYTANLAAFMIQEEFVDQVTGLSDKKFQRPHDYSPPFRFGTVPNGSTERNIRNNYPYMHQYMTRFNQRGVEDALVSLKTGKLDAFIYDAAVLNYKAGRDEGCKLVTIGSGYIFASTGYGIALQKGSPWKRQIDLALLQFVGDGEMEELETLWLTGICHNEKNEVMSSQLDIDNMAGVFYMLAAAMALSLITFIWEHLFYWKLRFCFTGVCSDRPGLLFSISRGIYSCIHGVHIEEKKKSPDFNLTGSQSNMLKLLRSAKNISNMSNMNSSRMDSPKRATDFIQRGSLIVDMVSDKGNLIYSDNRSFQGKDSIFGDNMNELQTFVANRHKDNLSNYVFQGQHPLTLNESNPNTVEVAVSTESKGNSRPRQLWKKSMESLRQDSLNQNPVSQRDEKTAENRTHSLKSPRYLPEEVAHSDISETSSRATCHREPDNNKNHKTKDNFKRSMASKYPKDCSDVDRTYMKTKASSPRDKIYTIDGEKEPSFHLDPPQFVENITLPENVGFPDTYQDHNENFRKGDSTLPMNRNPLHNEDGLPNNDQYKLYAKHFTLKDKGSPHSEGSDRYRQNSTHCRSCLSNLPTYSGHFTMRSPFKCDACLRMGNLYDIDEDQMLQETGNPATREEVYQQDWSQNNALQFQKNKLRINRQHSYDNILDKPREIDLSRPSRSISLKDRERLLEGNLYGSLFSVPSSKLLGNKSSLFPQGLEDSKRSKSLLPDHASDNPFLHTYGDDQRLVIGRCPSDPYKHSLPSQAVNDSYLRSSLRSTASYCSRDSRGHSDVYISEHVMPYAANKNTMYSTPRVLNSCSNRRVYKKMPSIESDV
Glutamate NMDA receptor; Grin1/Grin2b, sequence (Q00960 whole entry, other chains not shown): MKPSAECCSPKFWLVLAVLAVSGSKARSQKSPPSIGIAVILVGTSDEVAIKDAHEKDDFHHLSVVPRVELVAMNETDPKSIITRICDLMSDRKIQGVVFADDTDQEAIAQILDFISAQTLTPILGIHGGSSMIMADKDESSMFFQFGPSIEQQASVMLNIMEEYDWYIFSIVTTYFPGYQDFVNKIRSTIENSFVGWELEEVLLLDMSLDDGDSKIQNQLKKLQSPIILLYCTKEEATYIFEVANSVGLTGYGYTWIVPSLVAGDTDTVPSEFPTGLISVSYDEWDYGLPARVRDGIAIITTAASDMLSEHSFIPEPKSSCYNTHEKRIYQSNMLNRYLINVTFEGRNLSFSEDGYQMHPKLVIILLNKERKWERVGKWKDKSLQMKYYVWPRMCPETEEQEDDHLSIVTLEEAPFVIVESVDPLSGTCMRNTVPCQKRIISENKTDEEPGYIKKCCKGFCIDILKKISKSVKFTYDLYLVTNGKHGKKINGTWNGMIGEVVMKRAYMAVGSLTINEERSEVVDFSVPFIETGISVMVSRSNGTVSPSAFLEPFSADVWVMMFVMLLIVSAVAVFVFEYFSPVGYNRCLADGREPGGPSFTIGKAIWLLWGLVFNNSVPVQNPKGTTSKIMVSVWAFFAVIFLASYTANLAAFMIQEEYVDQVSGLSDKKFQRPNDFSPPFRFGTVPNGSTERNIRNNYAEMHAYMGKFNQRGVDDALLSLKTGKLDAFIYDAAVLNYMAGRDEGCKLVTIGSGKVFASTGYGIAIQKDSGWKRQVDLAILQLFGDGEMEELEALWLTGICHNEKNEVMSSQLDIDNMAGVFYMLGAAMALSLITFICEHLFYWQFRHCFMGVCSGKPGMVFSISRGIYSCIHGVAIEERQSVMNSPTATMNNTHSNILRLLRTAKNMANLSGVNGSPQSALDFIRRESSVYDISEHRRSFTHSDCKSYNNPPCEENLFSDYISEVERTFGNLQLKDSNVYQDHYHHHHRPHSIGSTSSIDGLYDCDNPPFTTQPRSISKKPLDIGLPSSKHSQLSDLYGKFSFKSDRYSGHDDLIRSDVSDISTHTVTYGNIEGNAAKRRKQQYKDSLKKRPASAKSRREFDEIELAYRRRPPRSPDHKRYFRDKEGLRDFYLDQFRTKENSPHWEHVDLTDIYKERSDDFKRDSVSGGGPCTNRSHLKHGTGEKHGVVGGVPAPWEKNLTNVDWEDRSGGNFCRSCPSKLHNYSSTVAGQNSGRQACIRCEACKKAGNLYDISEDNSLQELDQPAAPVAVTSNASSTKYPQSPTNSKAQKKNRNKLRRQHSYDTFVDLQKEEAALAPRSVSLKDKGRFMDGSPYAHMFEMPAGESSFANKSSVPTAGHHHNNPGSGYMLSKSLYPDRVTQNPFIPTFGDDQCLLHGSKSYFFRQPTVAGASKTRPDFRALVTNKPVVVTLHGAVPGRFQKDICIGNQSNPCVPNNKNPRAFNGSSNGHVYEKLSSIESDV
Glutamate receptor 1, sequence (P19490 whole entry, the tested form may be a part): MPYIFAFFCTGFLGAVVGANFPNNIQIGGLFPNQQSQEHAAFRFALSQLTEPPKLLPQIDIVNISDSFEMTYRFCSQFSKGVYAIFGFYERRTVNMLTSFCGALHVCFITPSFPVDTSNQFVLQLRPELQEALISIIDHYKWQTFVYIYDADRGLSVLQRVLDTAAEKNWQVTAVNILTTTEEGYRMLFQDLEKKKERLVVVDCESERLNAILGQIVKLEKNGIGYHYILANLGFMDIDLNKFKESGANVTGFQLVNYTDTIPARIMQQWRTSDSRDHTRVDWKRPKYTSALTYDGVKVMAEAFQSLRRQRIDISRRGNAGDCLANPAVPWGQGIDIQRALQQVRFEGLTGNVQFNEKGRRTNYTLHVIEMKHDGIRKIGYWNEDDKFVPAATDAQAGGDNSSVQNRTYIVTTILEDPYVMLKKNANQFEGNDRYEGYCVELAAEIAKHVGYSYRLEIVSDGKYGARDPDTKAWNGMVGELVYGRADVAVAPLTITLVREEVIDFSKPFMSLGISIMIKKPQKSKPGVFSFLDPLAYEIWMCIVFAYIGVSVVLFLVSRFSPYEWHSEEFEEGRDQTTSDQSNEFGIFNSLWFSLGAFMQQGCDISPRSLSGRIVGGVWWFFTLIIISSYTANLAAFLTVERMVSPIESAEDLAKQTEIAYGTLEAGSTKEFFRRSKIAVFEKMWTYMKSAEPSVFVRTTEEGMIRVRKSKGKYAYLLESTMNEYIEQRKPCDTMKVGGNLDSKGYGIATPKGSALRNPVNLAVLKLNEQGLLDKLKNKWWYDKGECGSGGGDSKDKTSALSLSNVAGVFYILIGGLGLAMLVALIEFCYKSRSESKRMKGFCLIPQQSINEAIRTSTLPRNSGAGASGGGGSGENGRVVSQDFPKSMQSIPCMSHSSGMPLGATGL
Glutamate NMDA receptor; Grin1/Grin2c, sequence (Q00961 whole entry, other chains not shown): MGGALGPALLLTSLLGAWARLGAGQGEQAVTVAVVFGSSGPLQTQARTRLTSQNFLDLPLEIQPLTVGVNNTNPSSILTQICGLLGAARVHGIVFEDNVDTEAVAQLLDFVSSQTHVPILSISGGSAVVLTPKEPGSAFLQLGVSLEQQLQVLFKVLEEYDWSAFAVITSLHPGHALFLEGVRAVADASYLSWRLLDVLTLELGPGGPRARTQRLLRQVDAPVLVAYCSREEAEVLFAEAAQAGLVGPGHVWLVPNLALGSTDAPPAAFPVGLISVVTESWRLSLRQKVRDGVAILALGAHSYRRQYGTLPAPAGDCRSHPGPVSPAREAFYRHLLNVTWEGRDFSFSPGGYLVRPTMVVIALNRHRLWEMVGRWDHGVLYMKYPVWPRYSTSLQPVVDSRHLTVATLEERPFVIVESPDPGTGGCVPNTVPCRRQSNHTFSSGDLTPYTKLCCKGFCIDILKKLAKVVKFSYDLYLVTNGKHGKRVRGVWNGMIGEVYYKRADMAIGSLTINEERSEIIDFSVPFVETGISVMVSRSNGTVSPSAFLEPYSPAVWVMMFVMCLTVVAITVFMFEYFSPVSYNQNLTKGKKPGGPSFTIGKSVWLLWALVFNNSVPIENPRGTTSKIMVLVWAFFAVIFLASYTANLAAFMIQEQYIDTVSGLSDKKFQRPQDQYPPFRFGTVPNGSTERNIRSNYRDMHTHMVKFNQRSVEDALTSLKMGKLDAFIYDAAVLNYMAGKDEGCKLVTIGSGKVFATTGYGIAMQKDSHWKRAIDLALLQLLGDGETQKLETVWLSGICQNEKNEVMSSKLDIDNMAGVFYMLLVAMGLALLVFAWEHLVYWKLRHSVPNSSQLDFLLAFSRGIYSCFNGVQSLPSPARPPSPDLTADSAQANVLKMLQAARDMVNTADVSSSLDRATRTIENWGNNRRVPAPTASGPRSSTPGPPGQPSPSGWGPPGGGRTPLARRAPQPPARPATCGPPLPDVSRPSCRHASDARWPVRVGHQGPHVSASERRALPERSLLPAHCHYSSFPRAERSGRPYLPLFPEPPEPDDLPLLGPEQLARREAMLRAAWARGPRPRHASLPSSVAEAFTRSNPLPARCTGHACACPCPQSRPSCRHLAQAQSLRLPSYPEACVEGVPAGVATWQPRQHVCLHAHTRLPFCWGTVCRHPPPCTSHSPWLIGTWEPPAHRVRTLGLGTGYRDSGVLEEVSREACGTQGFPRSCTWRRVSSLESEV

Consider `COc1ccc2cc(/C=C/c3nc4ccccc4c(=O)n3-c3ccc(C(=O)O)cc3)ccc2c1`, for which the half-inhibitory concentration (IC50) turned out to be 63 µM in test [1]; 36 µM in test [2]; 11 µM in test [4]; 20 µM in test [5]; 103 µM in test [7]. The Ratio IC50 in test [3] was 6; in test [6] it was 9.
For the compound `O=C(O)c1ccc(-n2c(/C=C/c3cccc([N+](=O)[O-])c3)nc3cc(Cl)ccc3c2=O)cc1`, the IC50 amounted to 32 µM in test [1]; 52 µM in test [2]; 15 µM in test [4]; 16 µM in test [5]; 41 µM in test [7]. Further, the Ratio IC50 in test [3] stood at 2; in test [6], 3.
In the case of `O=c1c2cc(I)ccc2nc(/C=C/c2cccnc2)n1-c1ccccc1`, the IC50 in test [1] was 132 µM; in test [2], above 300 µM; in test [4], 108 µM; in test [5], above 300 µM; in test [7] it was above 300 µM. Moreover, the Ratio IC50 is 1 in test [3] and 3 in test [6].
Take `O=C(O)c1ccc(-n2c(/C=C/c3cccc([N+](=O)[O-])c3)nc3ccc(-c4cccs4)cc3c2=O)cc1`: the concentration for half-maximal inhibition (IC50) was 157 µM in test [1]; 129 µM in test [2]; 3 µM in test [4]; 5 µM in test [5]; 280 µM in test [7]. Also, the Ratio IC50 stood at 52 in test [3] and 93 in test [6].
For `O=C(O)c1ccc(-n2c(/C=C/c3cccc([N+](=O)[O-])c3)nc3ccc(-c4ccccc4)cc3c2=O)cc1`, the IC50 stood at 11 µM in test [1]; 3 µM in test [2]; 2 µM in test [4]; 2 µM in test [5]; 5 µM in test [7]. Also, the values for the Ratio IC50 in test [3] and in test [6] were 6 and 3, respectively.
Take `COc1ccccc1-n1c(/C=C/c2cccnc2)nc2ccc(I)cc2c1=O`: the IC50 was determined as 31 µM in test [1]; 30 µM in test [2]; 3 µM in test [4]; 3 µM in test [5]; 199 µM in test [7]. The Ratio IC50 amounted to 10 in test [3] and 66 in test [6].
For `Cc1ccc2nc(/C=C/c3cccc([N+](=O)[O-])c3)n(-c3ccc(C(=O)O)cc3)c(=O)c2c1`, the IC50 in test [1] is 12 µM; in test [2] it was 15 µM; in test [4] it was 2 µM; in test [5], 5 µM; in test [7], 27 µM. Further, the figures for the Ratio IC50 in test [3] and in test [6] were 6 and 14, respectively.
Regarding `O=c1c2cc(I)ccc2nc(/C=C/c2cccnc2)n1-c1ccc([N+](=O)[O-])cc1`, the IC50 in test [1] is above 300 µM; in test [2], above 300 µM; in test [4], 218 µM; in test [5] it was 204 µM; in test [7] it was above 300 µM. The Ratio IC50 in test [3] and in test [6] was 1 throughout.
For the compound `CCCc1ccc2nc(/C=C/c3cccc([N+](=O)[O-])c3)n(-c3ccc(C(=O)O)cc3)c(=O)c2c1`, the concentration for half-maximal inhibition (IC50) is 28 µM in test [1]; 18 µM in test [2]; 4 µM in test [4]; 3 µM in test [5]; 50 µM in test [7]. The values for the Ratio IC50 in test [3] and in test [6] were 7 and 13, respectively.
In the case of `COC(=O)c1cccc(/C=C/c2nc3ccc(OC)cc3c(=O)n2-c2ccc(C(=O)O)cc2)c1`, the half-maximal inhibitory concentration (IC50) stood at 80 µM in test [1]; 39 µM in test [2]; 6 µM in test [4]; 15 µM in test [5]; 41 µM in test [7]. Also, the Ratio IC50 in test [3] came to 13; in test [6], 7.
`O=C(O)c1ccc(-n2c(/C=C/c3cccc([N+](=O)[O-])c3)nc3c(Cl)cccc3c2=O)cc1`: the IC50 in test [1] turned out to be 56 µM; in test [2] it was 243 µM; in test [4], 9 µM; in test [5] it was 12 µM; in test [7] it was 87 µM. Further, the Ratio IC50 turned out to be 6 in test [3] and 10 in test [6].
Turning to `O=C(O)c1ccc(-n2c(/C=C/c3cccc4ccccc34)nc3ccccc3c2=O)cc1`, the IC50 is 25 µM in test [1]; 68 µM in test [2]; 6 µM in test [4]; 22 µM in test [5]; 82 µM in test [7]. In addition, the Ratio IC50 in test [3] came out at 4; in test [6] it was 14.
For `O=C(O)c1ccc(-n2c(/C=C/c3ccccc3)nc3ccc(I)cc3c2=O)cc1`, the IC50 in test [1] is 53 µM; in test [2], 66 µM; in test [4], 4 µM; in test [5], 13 µM; in test [7] it was 23 µM. Also, the Ratio IC50 in test [3] stood at 13; in test [6], 6.
With `O=c1c2cc(I)ccc2nc(/C=C/c2cccnc2)n1-c1ccccc1[N+](=O)[O-]`, the IC50 in test [1] is 206 µM; in test [2] it was 105 µM; in test [4] it was 5 µM; in test [5], 19 µM; in test [7], above 300 µM. Moreover, the Ratio IC50 in test [3] was 41; in test [6], 60.
In the case of `Cc1ccccc1-n1c(/C=C/c2cccnc2)nc2ccc(I)cc2c1=O`, the IC50 was above 300 µM in test [1]; 156 µM in test [2]; 25 µM in test [4]; 70 µM in test [5]; 83 µM in test [7]. The Ratio IC50 was above 12 in test [3] and 3 in test [6].
As to `O=C(O)c1ccc(-n2c(/C=C/c3cccc([N+](=O)[O-])c3)nc3ccc(Br)cc3c2=O)cc1`, the 50% inhibitory concentration (IC50) worked out at 17 µM in test [1]; 13 µM in test [2]; 1 µM in test [4]; 2 µM in test [5]; 8 µM in test [7]. Moreover, the Ratio IC50 stood at 17 in test [3] and 8 in test [6].
As for `O=C(O)c1ccc(-n2c(/C=C/c3cccc([N+](=O)[O-])c3)nc3c(Cl)cc(Cl)cc3c2=O)cc1`, the concentration for half-maximal inhibition (IC50) was 224 µM in test [1]; 109 µM in test [2]; 10 µM in test [4]; 16 µM in test [5]; above 300 µM in test [7]. Moreover, the Ratio IC50 in test [3] was found to be 22; in test [6] it was 30.
Regarding `O=C(O)c1ccc(-n2c(/C=C/c3ccc(N4CCOCC4)cc3)nc3ccccc3c2=O)cc1`, the IC50 is above 300 µM in test [1]; 122 µM in test [2]; 171 µM in test [4]; 284 µM in test [5]; above 300 µM in test [7]. The Ratio IC50 in test [3] and in test [6] was 1 each time.
Regarding `COc1cccc(/C=C/c2nc3ccc(OC)cc3c(=O)n2-c2ccc(C(=O)O)cc2)c1`, the half-inhibitory concentration (IC50) worked out at 73 µM in test [1]; 109 µM in test [2]; 9 µM in test [4]; 18 µM in test [5]; 220 µM in test [7]. Besides, the results for the Ratio IC50 in test [3] and in test [6] were 8 and 24, respectively.
For the compound `O=C(O)c1cccc(-n2c(/C=C/c3cccnc3)nc3ccc(I)cc3c2=O)c1`, the IC50 in test [1] came out at 45 µM; in test [2] it was 49 µM; in test [4], 4 µM; in test [5], 7 µM; in test [7] it was 64 µM. Moreover, the Ratio IC50 in test [3] was found to be 11; in test [6], 16.
